Holding throughout (settings): stereoisomer not certain
The target of one experiment is T1, UniProt Q8VGC6.
T1 sequence (whole entry): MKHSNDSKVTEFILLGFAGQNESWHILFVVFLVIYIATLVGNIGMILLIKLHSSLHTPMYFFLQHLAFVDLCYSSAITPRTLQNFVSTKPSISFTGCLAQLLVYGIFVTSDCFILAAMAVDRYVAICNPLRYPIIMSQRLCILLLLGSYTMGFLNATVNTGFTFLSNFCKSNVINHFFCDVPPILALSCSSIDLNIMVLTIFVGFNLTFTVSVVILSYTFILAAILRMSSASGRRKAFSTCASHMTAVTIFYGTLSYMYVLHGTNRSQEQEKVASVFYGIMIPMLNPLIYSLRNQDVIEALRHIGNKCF
Summed up:
(§1)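 Assay methods differ from source to source, frequently being transient luciferase assays in mammalian cell lines. For each receptor–molecule pair, the label responsive (active) applies when the original authors judged the measured signal statistically different from baseline, and non-responsive (inactive) applies otherwise.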

The next experiment concerns the target T2, UniProt Q8VGD7.
T2 sequence (whole entry): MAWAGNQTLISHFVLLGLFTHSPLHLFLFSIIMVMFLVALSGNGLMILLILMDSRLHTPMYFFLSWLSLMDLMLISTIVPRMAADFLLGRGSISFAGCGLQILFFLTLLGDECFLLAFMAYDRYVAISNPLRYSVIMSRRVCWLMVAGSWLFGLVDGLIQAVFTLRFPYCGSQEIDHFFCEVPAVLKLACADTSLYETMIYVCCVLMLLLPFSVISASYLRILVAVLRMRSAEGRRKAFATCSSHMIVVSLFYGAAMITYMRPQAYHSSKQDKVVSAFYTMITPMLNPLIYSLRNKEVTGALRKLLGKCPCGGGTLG
Summed up:
as §1

The target in another experiment is T3, UniProt Q8VGH1.
T3 sequence (whole entry): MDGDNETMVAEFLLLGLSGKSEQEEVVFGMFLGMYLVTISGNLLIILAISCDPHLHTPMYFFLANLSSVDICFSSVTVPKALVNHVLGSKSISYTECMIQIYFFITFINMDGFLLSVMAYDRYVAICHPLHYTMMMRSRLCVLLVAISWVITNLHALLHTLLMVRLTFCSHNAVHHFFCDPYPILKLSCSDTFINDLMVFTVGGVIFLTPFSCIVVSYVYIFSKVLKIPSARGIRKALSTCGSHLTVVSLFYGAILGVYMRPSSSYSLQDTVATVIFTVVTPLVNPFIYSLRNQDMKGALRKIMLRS
In a few lines: as §1

In a further experiment the target is T4, UniProt Q8VGJ1.
T4 sequence (whole entry): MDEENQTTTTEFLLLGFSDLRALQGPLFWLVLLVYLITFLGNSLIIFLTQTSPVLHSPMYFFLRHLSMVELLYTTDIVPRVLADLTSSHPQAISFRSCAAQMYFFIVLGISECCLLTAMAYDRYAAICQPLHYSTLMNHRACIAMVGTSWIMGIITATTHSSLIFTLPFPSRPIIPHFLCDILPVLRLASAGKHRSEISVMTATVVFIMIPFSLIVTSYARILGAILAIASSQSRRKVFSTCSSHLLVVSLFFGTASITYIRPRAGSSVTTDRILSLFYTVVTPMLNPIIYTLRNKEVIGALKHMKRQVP
Summed up: as §1

The target of another experiment is T5, UniProt Q8VGJ3.
T5 sequence (whole entry): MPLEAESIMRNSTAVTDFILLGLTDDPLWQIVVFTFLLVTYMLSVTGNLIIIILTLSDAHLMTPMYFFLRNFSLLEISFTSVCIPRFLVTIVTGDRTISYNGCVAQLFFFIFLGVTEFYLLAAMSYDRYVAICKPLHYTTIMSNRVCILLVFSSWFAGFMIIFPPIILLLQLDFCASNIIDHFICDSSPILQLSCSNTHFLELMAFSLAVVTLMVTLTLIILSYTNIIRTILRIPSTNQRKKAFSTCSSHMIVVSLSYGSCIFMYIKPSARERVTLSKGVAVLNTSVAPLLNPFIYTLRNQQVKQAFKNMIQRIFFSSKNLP
Summed up: as §1

In the next experiment the target is T6, UniProt Q8VGJ5.
T6 sequence (whole entry): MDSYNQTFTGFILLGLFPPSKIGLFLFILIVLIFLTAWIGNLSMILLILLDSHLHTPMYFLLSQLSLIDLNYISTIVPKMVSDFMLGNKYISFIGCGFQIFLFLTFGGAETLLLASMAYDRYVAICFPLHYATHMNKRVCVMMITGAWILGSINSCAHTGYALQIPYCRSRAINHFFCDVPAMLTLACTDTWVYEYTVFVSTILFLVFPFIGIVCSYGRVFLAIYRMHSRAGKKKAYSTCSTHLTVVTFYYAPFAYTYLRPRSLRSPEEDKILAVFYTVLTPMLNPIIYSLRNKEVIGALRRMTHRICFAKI
Summed up:
as §1

The target of the next experiment is T7, UniProt Q8VGL0.
T7 sequence (whole entry): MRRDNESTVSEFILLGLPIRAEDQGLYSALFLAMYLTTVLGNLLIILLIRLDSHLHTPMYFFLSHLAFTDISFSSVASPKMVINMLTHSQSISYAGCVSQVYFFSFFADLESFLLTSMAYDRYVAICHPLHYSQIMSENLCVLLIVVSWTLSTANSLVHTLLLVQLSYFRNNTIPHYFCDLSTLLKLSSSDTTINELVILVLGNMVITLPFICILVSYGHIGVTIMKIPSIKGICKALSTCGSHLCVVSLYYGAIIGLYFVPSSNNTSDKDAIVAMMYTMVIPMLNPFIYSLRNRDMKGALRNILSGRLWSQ
Summed up:
as §1

Another experiment concerns the target T8, UniProt Q8VGL7.
T8 sequence (whole entry): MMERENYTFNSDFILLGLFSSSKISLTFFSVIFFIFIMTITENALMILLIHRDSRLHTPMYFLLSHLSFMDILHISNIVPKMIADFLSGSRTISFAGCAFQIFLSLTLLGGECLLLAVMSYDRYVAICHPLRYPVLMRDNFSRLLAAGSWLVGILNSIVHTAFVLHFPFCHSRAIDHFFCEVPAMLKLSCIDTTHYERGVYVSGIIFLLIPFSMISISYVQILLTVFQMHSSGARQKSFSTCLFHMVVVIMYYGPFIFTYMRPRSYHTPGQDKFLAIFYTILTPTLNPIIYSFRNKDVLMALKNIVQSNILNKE
Summed up: as §1

Another experiment deals with T9, UniProt Q8VGM2.
T9 sequence (whole entry): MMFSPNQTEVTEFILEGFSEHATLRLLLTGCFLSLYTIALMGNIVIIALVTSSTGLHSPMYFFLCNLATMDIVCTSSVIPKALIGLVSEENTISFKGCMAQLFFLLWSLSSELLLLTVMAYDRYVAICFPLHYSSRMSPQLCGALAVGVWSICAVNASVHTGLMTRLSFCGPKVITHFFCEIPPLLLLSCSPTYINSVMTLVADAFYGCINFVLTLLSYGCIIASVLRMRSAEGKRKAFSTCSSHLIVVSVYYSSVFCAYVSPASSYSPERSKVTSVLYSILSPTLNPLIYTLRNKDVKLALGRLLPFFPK
In a few lines: as §1

Another experiment addresses T10, UniProt Q8VGP6.
T10 sequence (whole entry): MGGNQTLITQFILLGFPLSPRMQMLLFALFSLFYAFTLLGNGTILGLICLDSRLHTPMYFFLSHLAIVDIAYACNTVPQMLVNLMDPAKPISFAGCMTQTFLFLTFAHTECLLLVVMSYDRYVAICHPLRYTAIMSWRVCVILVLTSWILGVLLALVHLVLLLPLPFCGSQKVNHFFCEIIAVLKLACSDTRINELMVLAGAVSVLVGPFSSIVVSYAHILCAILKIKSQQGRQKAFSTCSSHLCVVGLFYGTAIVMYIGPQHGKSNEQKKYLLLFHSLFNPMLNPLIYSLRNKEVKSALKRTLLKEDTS
In a few lines: as §1

The target in the next experiment is T11, UniProt Q8VGQ3.
T11 sequence (whole entry): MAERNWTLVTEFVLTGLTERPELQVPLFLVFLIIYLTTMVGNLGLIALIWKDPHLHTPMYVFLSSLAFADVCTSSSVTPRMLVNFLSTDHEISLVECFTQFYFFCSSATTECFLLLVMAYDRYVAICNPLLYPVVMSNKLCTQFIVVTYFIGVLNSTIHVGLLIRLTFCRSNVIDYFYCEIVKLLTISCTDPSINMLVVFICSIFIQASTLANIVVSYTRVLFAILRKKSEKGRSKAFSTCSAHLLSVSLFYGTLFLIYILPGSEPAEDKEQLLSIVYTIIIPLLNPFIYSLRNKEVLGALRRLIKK
Summed up:
as §1

A further experiment addresses T12, UniProt Q8VGT4.
T12 sequence (whole entry): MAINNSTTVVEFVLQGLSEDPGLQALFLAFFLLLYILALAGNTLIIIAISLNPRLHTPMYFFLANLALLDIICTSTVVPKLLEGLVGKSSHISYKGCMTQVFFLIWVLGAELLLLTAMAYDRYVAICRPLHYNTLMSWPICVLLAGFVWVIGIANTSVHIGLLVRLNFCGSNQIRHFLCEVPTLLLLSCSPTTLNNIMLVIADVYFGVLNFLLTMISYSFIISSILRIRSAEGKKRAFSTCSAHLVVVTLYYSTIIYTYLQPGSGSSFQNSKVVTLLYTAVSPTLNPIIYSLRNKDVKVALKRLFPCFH
Summed up: as §1

A further experiment deals with T13, UniProt Q8VGU3.
T13 sequence (whole entry): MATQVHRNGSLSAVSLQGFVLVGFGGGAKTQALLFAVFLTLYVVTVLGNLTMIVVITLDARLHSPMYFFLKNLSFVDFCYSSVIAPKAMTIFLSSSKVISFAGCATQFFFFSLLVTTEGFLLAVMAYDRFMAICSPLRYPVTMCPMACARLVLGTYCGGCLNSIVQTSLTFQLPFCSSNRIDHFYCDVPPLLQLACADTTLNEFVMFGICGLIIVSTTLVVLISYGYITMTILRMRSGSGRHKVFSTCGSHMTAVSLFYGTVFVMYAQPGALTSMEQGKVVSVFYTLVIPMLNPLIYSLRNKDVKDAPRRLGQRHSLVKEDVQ
Summed up: as §1

For the next experiment, the target named is T14, UniProt Q8VGV1.
T14 sequence (whole entry): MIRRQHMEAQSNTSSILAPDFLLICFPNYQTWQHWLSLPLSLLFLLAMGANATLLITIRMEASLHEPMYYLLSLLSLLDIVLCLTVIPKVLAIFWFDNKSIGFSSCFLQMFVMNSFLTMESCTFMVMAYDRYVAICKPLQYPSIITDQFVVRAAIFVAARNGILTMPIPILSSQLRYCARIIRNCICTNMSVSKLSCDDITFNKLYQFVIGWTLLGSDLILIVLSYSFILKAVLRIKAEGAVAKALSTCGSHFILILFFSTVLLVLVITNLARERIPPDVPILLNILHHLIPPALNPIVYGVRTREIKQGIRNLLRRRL
In a few lines:
as §1

Another experiment concerns the target T15, UniProt Q8VGV7.
T15 sequence (whole entry): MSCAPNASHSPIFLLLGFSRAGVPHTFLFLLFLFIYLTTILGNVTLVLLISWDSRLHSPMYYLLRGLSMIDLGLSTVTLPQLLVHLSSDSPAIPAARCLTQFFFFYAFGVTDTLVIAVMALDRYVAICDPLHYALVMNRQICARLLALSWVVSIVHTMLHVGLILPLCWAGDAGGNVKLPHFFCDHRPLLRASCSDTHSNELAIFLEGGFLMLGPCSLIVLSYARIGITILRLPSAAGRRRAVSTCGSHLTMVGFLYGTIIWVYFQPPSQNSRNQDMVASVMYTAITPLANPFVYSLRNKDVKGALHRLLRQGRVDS
Summed up:
as §1

The next experiment addresses T16, UniProt Q8VGX3.
T16 sequence (whole entry): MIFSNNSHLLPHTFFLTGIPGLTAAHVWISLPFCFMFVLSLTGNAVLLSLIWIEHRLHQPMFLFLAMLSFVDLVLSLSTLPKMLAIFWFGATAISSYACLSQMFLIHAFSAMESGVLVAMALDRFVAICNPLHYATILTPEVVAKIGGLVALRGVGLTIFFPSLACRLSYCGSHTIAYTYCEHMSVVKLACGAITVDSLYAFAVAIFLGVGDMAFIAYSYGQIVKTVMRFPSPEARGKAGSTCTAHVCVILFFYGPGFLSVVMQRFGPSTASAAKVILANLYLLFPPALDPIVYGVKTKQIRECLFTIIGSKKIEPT
In a few lines:
as §1

A further experiment deals with T17, UniProt Q8VGX5.
T17 sequence (whole entry): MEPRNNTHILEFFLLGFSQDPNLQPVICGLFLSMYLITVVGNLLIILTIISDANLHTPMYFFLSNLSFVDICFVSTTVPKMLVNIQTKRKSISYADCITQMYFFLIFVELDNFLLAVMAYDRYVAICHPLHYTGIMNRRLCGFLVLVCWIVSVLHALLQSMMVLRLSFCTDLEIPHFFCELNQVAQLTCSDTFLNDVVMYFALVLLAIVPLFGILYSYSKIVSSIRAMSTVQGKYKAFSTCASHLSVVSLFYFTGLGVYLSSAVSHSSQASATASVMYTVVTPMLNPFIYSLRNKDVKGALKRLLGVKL
In a few lines:
as §1

`O=C1Cc2ccccc2O1`: the “odorant receptor agonist call” value in the experiment with UniProt Q8VGC6, in the experiment with UniProt Q8VGD7, with UniProt Q8VGH1, in the experiment with UniProt Q8VGJ1, with UniProt Q8VGJ3 and with UniProt Q8VGJ5 was “inactive” each time. The “odorant receptor agonist call” value in the experiment with UniProt Q8VGL0, in the experiment with UniProt Q8VGL7, with UniProt Q8VGM2, with UniProt Q8VGP6, with UniProt Q8VGQ3 and in the experiment with UniProt Q8VGT4 was “inactive” each time. Further, the “odorant receptor agonist call” value with UniProt Q8VGU3, with UniProt Q8VGV1, in the experiment with UniProt Q8VGV7 and in the experiment with UniProt Q8VGX3 was “inactive” in each case. Besides, the “odorant receptor agonist call” value with UniProt Q8VGX5 is “active”.

Take `CCOC(=O)C(C)C`: the “odorant receptor agonist call” value in the experiment with UniProt Q8VGC6, in the experiment with UniProt Q8VGD7, with UniProt Q8VGH1, with UniProt Q8VGJ1, with UniProt Q8VGJ3 and with UniProt Q8VGL0 was “inactive” in each case. The “odorant receptor agonist call” value with UniProt Q8VGM2, with UniProt Q8VGP6, with UniProt Q8VGQ3, in the experiment with UniProt Q8VGT4, with UniProt Q8VGU3 and in the experiment with UniProt Q8VGV1 was “inactive” throughout. For the same compound, the “odorant receptor agonist call” value with UniProt Q8VGV7, with UniProt Q8VGX3 and with UniProt Q8VGX5 was “inactive” throughout. The “odorant receptor agonist call” value in the experiment with UniProt Q8VGJ5 and with UniProt Q8VGL7 was “active” each time.

For the origin of these results see the M2OR odorant receptor database.
